According to ChEMBL document CHEMBL4145619, “Computer-Assisted Discovery of Retinoid X Receptor Modulating Natural Products and Isofunctional Mimetics” (J Med Chem, 2018):
Calls of active or inactive are those of the source. The rule behind the calls is not given here.

Columns and labels:
Assay type in all cases: cell-based
[1] = target: T1, Retinoic acid receptor RXR-alpha (Homo sapiens) (UniProt P19793); assay: Transactivation of human Gal4-fused RXRalpha LBD expressed in HEK293T cells after 12 to 14 hrs by dual-glo luciferase assay relative to bexarotene
T1 sequence (whole entry): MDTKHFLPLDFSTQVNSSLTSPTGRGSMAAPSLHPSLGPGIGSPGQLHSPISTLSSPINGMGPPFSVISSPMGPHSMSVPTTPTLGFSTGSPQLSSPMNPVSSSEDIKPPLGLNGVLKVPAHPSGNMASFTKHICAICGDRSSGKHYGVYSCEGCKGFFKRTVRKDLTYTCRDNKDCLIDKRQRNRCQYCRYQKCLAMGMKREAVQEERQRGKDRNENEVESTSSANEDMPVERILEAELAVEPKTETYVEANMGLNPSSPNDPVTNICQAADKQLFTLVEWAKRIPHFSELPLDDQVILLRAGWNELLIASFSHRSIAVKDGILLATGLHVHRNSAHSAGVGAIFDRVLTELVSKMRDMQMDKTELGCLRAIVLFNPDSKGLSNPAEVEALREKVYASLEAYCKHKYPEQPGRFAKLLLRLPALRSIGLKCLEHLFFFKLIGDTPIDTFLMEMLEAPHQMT

[2] = target: T2, Retinoic acid receptor RXR-beta (Homo sapiens, UniProt P28702); assay: Transactivation of human Gal4-fused RXRbeta LBD expressed in HEK293T cells after 12 to 14 hrs by dual-glo luciferase assay
T2 sequence (P28702 whole entry): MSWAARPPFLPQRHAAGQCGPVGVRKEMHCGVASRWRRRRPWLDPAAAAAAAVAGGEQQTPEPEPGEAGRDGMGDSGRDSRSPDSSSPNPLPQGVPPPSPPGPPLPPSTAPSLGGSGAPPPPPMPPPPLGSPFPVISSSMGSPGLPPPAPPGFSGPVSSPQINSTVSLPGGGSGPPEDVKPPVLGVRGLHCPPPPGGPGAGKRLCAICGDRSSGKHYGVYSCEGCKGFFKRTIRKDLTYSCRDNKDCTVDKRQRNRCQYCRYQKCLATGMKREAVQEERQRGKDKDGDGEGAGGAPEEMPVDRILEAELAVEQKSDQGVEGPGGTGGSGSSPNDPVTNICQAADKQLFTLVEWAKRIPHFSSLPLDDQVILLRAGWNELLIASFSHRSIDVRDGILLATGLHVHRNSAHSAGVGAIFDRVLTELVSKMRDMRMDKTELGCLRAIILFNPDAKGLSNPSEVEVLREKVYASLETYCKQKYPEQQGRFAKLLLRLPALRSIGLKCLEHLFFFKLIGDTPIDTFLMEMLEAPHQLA
Method in brief: (§1)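 Gal4-hybrid reporter gene assay in HEK293T cells with the RXRα, RXRβ or RXRγ construct. Dose–response curves give EC50 and fold activation as mean ± SEM from n ≥ 4 independent experiments in duplicate.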

[3] = target: T3, Retinoic acid receptor RXR-gamma (Homo sapiens) (UniProt P48443); assay: Transactivation of human Gal4-fused RXRgamma LBD expressed in HEK293T cells after 12 to 14 hrs by dual-glo luciferase assay relative to bexarotene
T3 sequence (whole entry): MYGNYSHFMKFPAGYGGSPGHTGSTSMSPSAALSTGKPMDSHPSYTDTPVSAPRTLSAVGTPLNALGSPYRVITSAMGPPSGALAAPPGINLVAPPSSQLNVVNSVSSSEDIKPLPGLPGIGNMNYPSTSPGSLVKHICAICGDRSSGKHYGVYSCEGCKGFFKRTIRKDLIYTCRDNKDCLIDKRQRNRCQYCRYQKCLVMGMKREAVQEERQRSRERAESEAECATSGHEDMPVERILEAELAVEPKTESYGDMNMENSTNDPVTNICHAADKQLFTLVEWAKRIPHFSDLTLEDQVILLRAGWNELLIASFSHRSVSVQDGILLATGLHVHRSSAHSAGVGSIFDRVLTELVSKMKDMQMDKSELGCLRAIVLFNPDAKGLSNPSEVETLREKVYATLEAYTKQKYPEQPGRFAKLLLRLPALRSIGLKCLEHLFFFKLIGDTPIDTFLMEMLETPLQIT

[4] = target: T4, Retinoid X receptor (Homo sapiens) (UniProt P28702+P48443+P19793); assay: Transactivation of RXR in human HepG2 cells assessed as induction of apoE mRNA expression at 30 uM after 8 hrs by qRT-PCR analysis
Method in brief: (§2)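 HepG2 cells were treated and ABCA1 or ApoE mRNA levels measured. Results are given as mean fold induction versus 0.1% DMSO vehicle ± SEM, n = 3. Significance was set at p < 0.05, 0.01 or 0.001.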

[5] = target: T5, Retinoic acid receptor RXR-gamma (Homo sapiens, UniProt P48443); assay: Transactivation of human Gal4-fused RXRgamma LBD expressed in HEK293T cells after 12 to 14 hrs by dual-glo luciferase assay; method in brief: as §1
T5 sequence (P48443 whole entry): T3 sequence (whole entry)

[6] = target: T1, Retinoic acid receptor RXR-alpha (Homo sapiens); assay: Transactivation of human Gal4-fused RXRalpha LBD expressed in HEK293T cells at 30 uM after 12 to 14 hrs by dual-glo luciferase assay
Method in brief: (§3)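 Single-concentration selectivity profiling in Gal4-hybrid reporter gene assays in HEK293T cells. Each nuclear receptor construct (RAR, PPAR, LXR, FXR, CAR, VDR, PXR, RXR) was tested at 30 μM.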

[7] = target: T4, Retinoid X receptor (Homo sapiens); assay: Transactivation of RXR in human HepG2 cells assessed as induction of ABCA1 mRNA expression at 30 uM after 8 hrs by qRT-PCR analysis; method in brief: as §2
[8] = target: T6, Retinoic acid receptor RXR-beta (Homo sapiens) (UniProt P28702); assay: Transactivation of human Gal4-fused RXRbeta LBD expressed in HEK293T cells after 12 to 14 hrs by dual-glo luciferase assay relative to bexarotene
T6 sequence (whole entry): T2 sequence (P28702 whole entry)

[9] = target: T7, Retinoic acid receptor RXR-alpha (Homo sapiens, UniProt P19793); assay: Transactivation of human Gal4-fused RXRalpha LBD expressed in HEK293T cells after 12 to 14 hrs by dual-glo luciferase assay; method in brief: as §1
T7 sequence (P19793 whole entry): T1 sequence (whole entry)

HepG2 = assay: Cytotoxicity against human HepG2 cells assessed as reduction in cell viability up to 100 uM after 48 hrs by WST1 assay; settings: hepg2, 48 h
[10] = target: T3, Retinoic acid receptor RXR-gamma (Homo sapiens); assay: Transactivation of human Gal4-fused RXRgamma LBD expressed in HEK293T cells at 50 uM after 12 to 14 hrs by dual-glo luciferase assay
[11] = target: T8, Peroxisome proliferator-activated receptor gamma (Homo sapiens) (UniProt P37231); assay: Transactivation of human Gal4-fused PPARgamma LBD expressed in HEK293T cells at 30 uM after 12 to 14 hrs by dual-glo luciferase assay; method in brief: as §3
T8 sequence (whole entry): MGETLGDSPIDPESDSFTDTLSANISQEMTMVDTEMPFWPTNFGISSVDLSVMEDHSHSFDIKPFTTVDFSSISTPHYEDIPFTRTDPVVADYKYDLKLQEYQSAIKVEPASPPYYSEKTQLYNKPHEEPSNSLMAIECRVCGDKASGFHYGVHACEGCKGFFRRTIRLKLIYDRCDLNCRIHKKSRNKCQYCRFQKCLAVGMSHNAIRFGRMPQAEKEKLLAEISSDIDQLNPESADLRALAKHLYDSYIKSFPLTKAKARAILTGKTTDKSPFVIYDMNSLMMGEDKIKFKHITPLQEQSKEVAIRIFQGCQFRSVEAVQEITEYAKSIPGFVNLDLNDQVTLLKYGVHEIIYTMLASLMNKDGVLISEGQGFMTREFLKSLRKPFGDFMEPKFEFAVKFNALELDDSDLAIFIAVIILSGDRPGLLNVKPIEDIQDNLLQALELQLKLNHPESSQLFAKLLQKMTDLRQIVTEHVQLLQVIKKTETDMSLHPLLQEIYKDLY

[12] = target: T1, Retinoic acid receptor RXR-alpha (Homo sapiens); assay: Transactivation of human Gal4-fused RXRalpha LBD expressed in HEK293T cells at 50 uM after 12 to 14 hrs by dual-glo luciferase assay
[13] = target: T6, Retinoic acid receptor RXR-beta (Homo sapiens); assay: Transactivation of human Gal4-fused RXRbeta LBD expressed in HEK293T cells at 50 uM after 12 to 14 hrs by dual-glo luciferase assay
[14] = target: T4, Retinoid X receptor (Homo sapiens); assay: Transactivation of RXR in human HepG2 cells assessed as induction of apoE mRNA expression at 10 uM after 8 hrs by qRT-PCR analysis; method in brief: as §2
[15] = target: T4, Retinoid X receptor (Homo sapiens); assay: Transactivation of RXR in human HepG2 cells assessed as induction of ABCA1 mRNA expression at 10 uM after 8 hrs by qRT-PCR analysis; method in brief: as §2

SMILES | fold change (FC) [1] | EC50 [2] | fold change (FC) [3] | EC50 [5] | fold change (FC) [8] | EC50 [9] | also measured
C=C[C@@]1(C)CC[C@H]2C(=CC[C@@H]3[C@]2(C)CCC[C@@]3(C)C(=O)O)C1 [ISOPIMARIC ACID] | 13 | 32 µM | 7 | 33 µM | 7 | 26 µM | Activity [4]: Active; Activity [6]: Active; Activity [7]: Active; Activity (HepG2): Toxic
Cc1c2c(n(-c3ccc(CCCC(=O)O)cc3)c1C)CCC(F)(F)C2 | 56 | 2.2 µM | 7 | 2.5 µM | 64 | 9.1 µM | 
Cc1ccc(C)n1-c1ccc(SCC(=O)O)cc1 |  | > 30 µM |  |  |  | > 30 µM | Activity [10]: inactive
CC(C)c1ccc2c(c1)CC[C@H]1[C@](C)(C(=O)O)CCC[C@]21C [DEHYDROABIETIC ACID] | 9 | 42 µM | 6 | 42 µM | 6 | 42 µM | Activity [4]: Active; Activity [6]: Active; Activity [11]: Active; Activity [7]: Active; Activity (HepG2): Toxic
Cc1c2c(n(C[C@H]3CC[C@H](C(=O)O)CC3)c1C)CCC(F)(F)C2 | 69 | 27.1 µM | 18 | 50 µM | 99 | 24 µM | 
C/C=C/c1ccc2c(c1)[C@@H](C)[C@H](c1ccc(O)cc1)O2 |  |  |  |  |  |  | Activity [12]: inactive
Cc1ccc(C)n1-c1ccc(CCCC(=O)O)cc1 | 31 | 6.6 µM | 11 | 24.8 µM | 48 | 4.3 µM | 
CCC(C)[C@@H]1C(=O)/C(=C(/O)[C@@H]2[C@@H]3[C@H](C)C[C@H](C)C[C@@H]3C=C[C@@H]2[C@]2(C)O[C@H]2C)C(=O)N1C (some centres undefined) |  |  |  |  |  |  | Activity [12]: inactive
Cc1ccc(-n2c(C)c(C)c3c2CCC(F)(F)C3)cc1O | 26 | 13.9 µM | 11 | 27.2 µM | 30 | 23.6 µM | 
CC(C)=C(C)c1ccc(-c2cnc(CCC(=O)O)o2)cc1 | 2.8 | 16 µM | 2 | 14 µM | 3.2 | 8 µM | 
Cc1ccc(C)n1C(CC1CCCC1)C(=O)O (centres undefined) |  |  |  |  |  |  | Activity [10]: inactive; Activity [12]: inactive; Activity [13]: inactive
Cc1c2c(n(-c3ccc(CC(=O)O)cc3)c1C)CCC(F)(F)C2 | 69 |  | 44 |  | 121 |  | Activity [14]: Active; Activity [15]: Active
